Data from ChEMBL document CHEMBL1148407, “Macrocyclic polyamines deplete cellular ATP levels and inhibit cell growth in human prostate cancer cells” (2004).

Assays:
DuPro [1] = assay: Macrocycle level in DuPro cells in 3 days after treatment with 0.5 uM concentration of the compound; Macrocycle level measured in per 10 lakh cells; type: functional, Homo sapiens
Outline: (§1)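 Log-phase DuPro cells grown in RPMI 1640 with 10% fetal calf serum were exposed to macrocycle at 0.5–4 μM for 3 or 5 days, harvested with trypsin/EDTA and counted. About 1×10^6 cells were washed in cold PBS, extracted in 2% perchloric acid and sonicated. Supernatant was dansylated (modified for ring NH) and analysed by C-18 HPLC with fluorescence detection. Untreated controls were run per experiment.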

DuPro [2] = assay: Macrocycle level in DuPro cells in 3 days after treatment with 2 uM concentration of the compound; Macrocycle level measured in per 10 lakh cells; type: functional, Homo sapiens; outline: as §1
DuPro [3] = assay: Macrocycle level in DuPro cells in 5 days after treatment with 0.5 uM concentration of the compound; Macrocycle level measured in per 10 lakh cells; type: functional, Homo sapiens; outline: as §1
DuPro [4] = assay: Macrocycle level in DuPro cells in 5 days after treatment with 2 uM concentration of the compound; Macrocycle level measured in per 10 lakh cells; type: functional, Homo sapiens; outline: as §1
DuPro [5] = assay: Spermine level in DuPro cells in 3 days after treatment with 0.5 uM concentration of the compound; Sm level measured in per 10 lakh cells; type: functional, Homo sapiens; outline: as §1
DuPro [6] = assay: Spermidine level in DuPro cells in 5 days after treatment with 0.5 uM concentration of the compound; Spd level measured in per 10 lakh cells; type: functional, Homo sapiens; outline: as §1
PC-3 = assay: Inhibitory effect against growth of PC-3 human prostate cancer cell line; type: functional; conditions: read-out: ID50 (the source's name)
Outline: (§2)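 MTT growth assay. Trypsinized cells, 500 per well, seeded and incubated overnight at 37 °C in humidified 95% air/5% CO2. Serial macrocycle dilutions added, each concentration in quadruplicate, buffer controls in the outer columns, 6 days (144 h) of exposure. MTT 5 mg/mL added for 4 h, then overnight lysis in SDS/DMF/acetic acid buffer pH 4.8. Absorbance at 570 nm; ID50 derived.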

DuPro [7] = assay: Macrocycle level in DuPro cells in 3 days after treatment with 1 uM concentration of the compound; Macrocycle level measured in per 10 lakh cells; type: functional, Homo sapiens; outline: as §1
DuPro [8] = assay: Macrocycle level in DuPro cells in 5 days after treatment with 1 uM concentration of the compound; Macrocycle level measured in per 10 lakh cells; type: functional, Homo sapiens; outline: as §1
DuPro [9] = assay: Spermine level in DuPro cells in3 days after treatment with 1 uM concentration of the compound; Sm level measured in per 10 lakh cells; type: functional, Homo sapiens; outline: as §1
DuPro [10] = assay: Macrocycle level in DuPro cells at 3 days after treatment with 2 uM concentration of the compound; Macrocycle level measured in per 10 lakh cells; type: functional, Homo sapiens; outline: as §1
DuPro [11] = assay: Macrocycle level in DuPro cells at 5 days after treatment with 1 uM concentration of the compound; Macrocycle level measured in per 10 lakh cells; type: functional, Homo sapiens; outline: as §1
DuPro [12] = assay: Macrocycle level in DuPro cells at 5 days after treatment with 2 uM concentration of the compound; Macrocycle level measured in per 10 lakh cells; type: functional, Homo sapiens; outline: as §1
DuPro [13] = assay: Putrescine level in DuPro cells at 3 days after treatment with 2 uM concentration of the compound; Put level measured in per 10 lakh cells; type: functional, Homo sapiens; outline: as §1
DuPro [14] = assay: Putrescine level in DuPro cells at 5 days after treatment with 2 uM concentration of the compound; Put level measured in per 10 lakh cells; type: functional, Homo sapiens; outline: as §1
DuPro [15] = assay: Spermine level in DuPro cells at 3 days after treatment with 2 uM concentration of the compound; Sm level measured in per 10 lakh cells; type: functional, Homo sapiens; outline: as §1
DuPro [16] = assay: Spermine level in DuPro cells in 5 days after treatment with 1 uM concentration of the compound; Sm level measured in per 10 lakh cells; type: functional, Homo sapiens; outline: as §1
DuPro [17] = assay: Macrocycle level in DuPro cells at 3 days after treatment with 1 uM concentration of the compound; Macrocycle level measured in per 10 lakh cells; type: functional, Homo sapiens; outline: as §1
DuPro [18] = assay: Spermidine level in DuPro cells in 3 days after treatment with 1 uM concentration of the compound; Spd level measured in per 10 lakh cells; type: functional, Homo sapiens; outline: as §1
DuPro [19] = assay: Spermidine level in DuPro cells in 5 days after treatment with 1 uM concentration of the compound; Spd level measured in per 10 lakh cells; type: functional, Homo sapiens; outline: as §1
DuPro [20] = assay: Spermidine level in DuPro cells at 3 days after treatment with 2 uM concentration of the compound; Spd level measured in per 10 lakh cells; type: functional, Homo sapiens; outline: as §1
DuPro [21] = assay: Spermidine level in DuPro cells at 5 days after treatment with 2 uM concentration of the compound; Spd level measured in per 10 lakh cells; type: functional, Homo sapiens; outline: as §1
DuPro [22] = assay: Putrescine level in DuPro cells in 3 days after treatment with 1 uM concentration of the compound; Put level measured in per 10 lakh cells; type: functional, Homo sapiens; outline: as §1
DuPro [23] = assay: Spermine level in DuPro cells at 5 days after treatment with 2 uM concentration of the compound; Sm level measured in per 10 lakh cells; type: functional, Homo sapiens; outline: as §1
DuPro [24] = assay: Macrocycle level in DuPro cells in 3 days after treatment with 4 uM concentration of the compound; Macrocycle level measured in per 10 lakh cells; type: functional, Homo sapiens; outline: as §1
DuPro [25] = assay: Macrocycle level in DuPro cells in 5 days after treatment with 4 uM concentration of the compound; Macrocycle level measured in per 10 lakh cells; type: functional, Homo sapiens; outline: as §1
DuPro [26] = assay: Inhibitory effect against growth of DuPro human prostate cancer cell line; type: functional; conditions: read-out: ID50 (the source's name); outline: as §2

CCCCCCCCCCCCCC1CC(=O)NCCCNCCCNCCCN1.Cl.Cl.Cl (stereo unspecified)
Polyamine level (DuPro [1]): 47.57 nM
Polyamine level (DuPro [2]): 49.07 nM
Polyamine level (DuPro [3]): 35.91 nM
Polyamine level (DuPro [4]): 42.34 nM
Polyamine level (DuPro [5]): 3 pM

CCCCCCCCCCCCCC1CC(=O)NCCCNCCCCCNCCCN1.Cl.Cl.Cl (stereo unspecified)
Polyamine level (DuPro [1]): 26.96 nM
Polyamine level (DuPro [2]): 17.2 nM
Polyamine level (DuPro [3]): 26.84 nM
Polyamine level (DuPro [4]): 10.24 nM
Polyamine level (DuPro [6]): 5 pM
IC50 (PC-3): 1140 nM

CCCCCCCCCCCCCC1CC(=O)NCCCNCCCCNCCCN1.Cl.Cl.Cl (stereo unspecified)
Polyamine level (DuPro [7]): 2.79 nM
Polyamine level (DuPro [2]): 25.07 nM
Polyamine level (DuPro [8]): 17.2 nM
Polyamine level (DuPro [4]): 21.47 nM

CCCCCCCCCCCCCC1CC(=O)NCCCNCCCNCCCNCCCN1.Cl.Cl.Cl.Cl (stereo unspecified)
Polyamine level (DuPro [9]): 0.088 nM
Polyamine level (DuPro [10]): 5.99 nM
Polyamine level (DuPro [11]): 46.77 nM
Polyamine level (DuPro [12]): 49.31 nM
Polyamine level (DuPro [13]): 0.02 nM
Polyamine level (DuPro [14]): 0.011 nM
Polyamine level (DuPro [15]): 0.094 nM
Polyamine level (DuPro [16]): 0.043 nM
Polyamine level (DuPro [17]): 10.09 nM
Polyamine level (DuPro [18]): 0.029 nM
Polyamine level (DuPro [19]): 0.014 nM
Polyamine level (DuPro [20]): 0.027 nM
Polyamine level (DuPro [21]): 0.018 nM
Polyamine level (DuPro [22]): 4 pM
Polyamine level (DuPro [23]): 0.053 nM

CCCCCCCCCCCCCC1CC(=O)NCCCNCCCCN1.Cl.Cl (stereo unspecified)
Polyamine level (DuPro [7]): 17 nM
Polyamine level (DuPro [24]): 22.1 nM
Polyamine level (DuPro [8]): 24 nM
Polyamine level (DuPro [25]): 32 nM
IC50 (DuPro [26]): 1800 nM
IC50 (PC-3): 1700 nM
